Measurements as given in ChEMBL document CHEMBL4002604, “Evaluation of biological properties of 3,3',4,4'-benzophenonetetracarboxylic dianhydride derivatives and their ability to inhibit hexokinase activity” (2017).

Experiments:
P19 [1] = test: Cytotoxicity against undifferentiated mouse P19 cells assessed as mitochondrial superoxide anion level at 1 uM after 72 hrs by MitoSox dye based fluorescence assay relative to control; assay type: functional
Method in brief: (§1)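 Undifferentiated (P19SCs) or differentiated (P19dCs) P19 cells incubated 24 or 72 h with 1 or 100 µM. Mitochondrial membrane potential and mitochondrial superoxide levels measured and expressed relative to untreated control. Means ± SD from 4 independent measurements, at least 4 repeats each. Significance at p<0.05.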

P19 [2] = test: Cytotoxicity against differentiated mouse P19 cells assessed as metabolic activity at 1 to 100 uM after 72 hrs by resazurin assay relative to control; assay type: functional
Method in brief: (§2)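 Metabolic activity by resazurin reduction in undifferentiated (P19SCs) or differentiated (P19dCs) P19 cells. Exposure to 1, 10 or 100 µM for 24, 48 or 72 h. Read-out relative to untreated control. Significance vs control at p<0.05.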

P19 [3] = test: Cytotoxicity against differentiated mouse P19 cells assessed as cell mass at 1 to 100 uM after 72 hrs by SRB assay relative to control; assay type: functional
Method in brief: (§3)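 Cell mass by SRB assay in P19 cells (CRL-1825), either undifferentiated (P19SCs) or differentiated (P19dCs). Cells exposed to 1, 10 or 100 µM for 24, 48 or 72 h. Values expressed relative to untreated control. Means ± SD from at least 4 independent measurements, 6 repeats each. Significance vs control at p<0.05.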

P19 [4] = test: Cytotoxicity against differentiated mouse P19 cells assessed as cell mass at 1 to 100 uM after 48 hrs by SRB assay relative to control; assay type: functional; method in brief: as §3
P19 [5] = test: Cytotoxicity against undifferentiated mouse P19 cells assessed as cell mass at 1 to 100 uM after 48 hrs by SRB assay relative to control; assay type: functional; method in brief: as §3
[6] = biological target: T1, Hexokinase-2 (Homo sapiens) (UniProt P52789); test: Inhibition of recombinant human HK2 using [U-14C]-labeled glucose as substrate in presence of ATP and NADP by G6PD enzyme coupled spectrophotometric assay; details: in the assay text read “glucose” for “[U-14C]-labeled glucose”
T1 sequence (whole entry): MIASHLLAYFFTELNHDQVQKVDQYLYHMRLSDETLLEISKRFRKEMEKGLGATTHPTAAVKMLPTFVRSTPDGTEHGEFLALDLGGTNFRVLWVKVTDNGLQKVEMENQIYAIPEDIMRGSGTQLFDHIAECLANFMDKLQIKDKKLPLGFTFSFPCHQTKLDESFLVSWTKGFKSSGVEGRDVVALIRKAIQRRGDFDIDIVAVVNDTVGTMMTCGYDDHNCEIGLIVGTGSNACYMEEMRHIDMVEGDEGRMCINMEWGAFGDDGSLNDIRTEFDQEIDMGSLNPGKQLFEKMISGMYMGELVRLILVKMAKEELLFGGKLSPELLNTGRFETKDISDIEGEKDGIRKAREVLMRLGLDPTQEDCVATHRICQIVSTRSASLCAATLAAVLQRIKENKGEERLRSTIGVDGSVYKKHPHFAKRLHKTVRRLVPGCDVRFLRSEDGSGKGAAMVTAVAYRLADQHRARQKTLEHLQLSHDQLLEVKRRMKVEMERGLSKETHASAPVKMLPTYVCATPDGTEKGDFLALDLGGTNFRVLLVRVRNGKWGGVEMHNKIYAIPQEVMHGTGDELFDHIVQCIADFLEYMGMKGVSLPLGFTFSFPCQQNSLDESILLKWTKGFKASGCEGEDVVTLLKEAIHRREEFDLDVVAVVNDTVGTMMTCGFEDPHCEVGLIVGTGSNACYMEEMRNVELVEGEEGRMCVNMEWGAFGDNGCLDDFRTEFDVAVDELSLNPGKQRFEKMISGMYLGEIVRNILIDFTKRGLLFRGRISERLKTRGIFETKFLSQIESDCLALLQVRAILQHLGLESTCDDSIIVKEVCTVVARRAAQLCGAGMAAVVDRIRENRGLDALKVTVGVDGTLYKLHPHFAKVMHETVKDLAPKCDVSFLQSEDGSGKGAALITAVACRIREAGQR
Method in brief: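 Coupled hexokinase assay at 340 nm following G6P-dependent NADP→NADPH conversion. Enzyme source is freshly prepared, centrifuged undifferentiated P19 lysate supernatant or recombinant human HKII. Buffer: 100 mM Tris-HCl pH 8.0, 0.5 mM EDTA, 10 mM MgCl2, 2 mM glucose, 0.1 mM NADP, 0.1 U/ml G6PD. Preincubated 10 min at 37°C; reaction started with 10 mM ATP. Means ± SD, 4 experiments, at least 4 repeats each.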

P19 [7] = test: Cytotoxicity against differentiated mouse P19 cells assessed as metabolic activity at 1 to 100 uM after 48 hrs by resazurin assay relative to control; assay type: functional; method in brief: as §2
P19 [8] = test: Cytotoxicity against undifferentiated mouse P19 cells assessed as mitochondrial superoxide anion level at 100 uM after 24 hrs by MitoSox dye based fluorescence assay relative to control; assay type: functional; method in brief: as §1
P19 [9] = test: Cytotoxicity against undifferentiated mouse P19 cells assessed as mitochondrial membrane potential at 1 uM after 24 hrs by TMRF dye based fluorescence assay relative to control; assay type: functional; method in brief: as §1
P19 [10] = test: Cytotoxicity against differentiated mouse P19 cells assessed as mitochondrial membrane potential at 1 uM after 24 hrs by TMRF dye based fluorescence assay relative to control; assay type: functional; method in brief: as §1
P19 [11] = test: Cytotoxicity against differentiated mouse P19 cells assessed as mitochondrial superoxide anion level at 100 uM after 24 hrs by MitoSox dye based fluorescence assay relative to control; assay type: functional; method in brief: as §1
P19 [12] = test: Cytotoxicity against undifferentiated mouse P19 cells assessed as mitochondrial membrane potential at 100 uM after 24 hrs by TMRF dye based fluorescence assay relative to control; assay type: functional; method in brief: as §1
P19 [13] = test: Cytotoxicity against differentiated mouse P19 cells assessed as mitochondrial membrane potential at 100 uM after 24 hrs by TMRF dye based fluorescence assay relative to control; assay type: functional; method in brief: as §1

inhibition [6]: Dose-dependent effect
SMILES: O=C(c1ccc2c(c1)C(=O)N(c1cccc(O)c1)C2=O)c1ccc2c(c1)C(=O)N(c1cccc(O)c1)C2=O
Activity (P19 [1]): 106%
Activity (P19 [2]): 91.5%
Activity (P19 [3]): 71.9%
Activity (P19 [4]): 102.2%
Activity (P19 [5]): 79.9%
Activity (P19 [7]): 97.5%
Activity (P19 [8]): 55.1%
Activity (P19 [9]): 86%
Activity (P19 [10]): 94.5%
Activity (P19 [11]): 117.4%
Activity (P19 [12]): 91%
Activity (P19 [13]): 96.4%
